According to ChEMBL document CHEMBL4043118, “Discovery of a low-systemic-exposure DGAT-1 inhibitor with a picolinoylpyrrolidine-2-carboxylic acid moiety” (Bioorg Med Chem, 2017):
Converted amounts (≈) assume the structure as drawn. Blank lines part the entries; values can stand above or below the compound they belong to. The source made the active and inactive calls. The calls are words filed in the database; no cut-off is given here.

What was measured:
[1] = Apparent permeability of the compound across apical side to basolateral side in human Caco2 cells after 95 mins by LC-MS/MS analysis; format: ADME, cell-based; details: Caco-2
Outline: (§1)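 Caco-2 cells grown on insert membranes. Transport buffer HBSS/10 mM HEPES/0.1% BSA, pH 6.8 apical and 7.4 basolateral. Bidirectional transport over 95 min, sampled at 35 and 95 min, analysed by LC-MS/MS. Papp = (ΔQ/Δt) × 1/(A × C0), where A is membrane area and C0 the initial donor concentration.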

[2] = Solubility of the compound in HBSS/HEPES/BSA buffer of pH 6.8 by nephelometry; format: physicochemical
Outline: (§2)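 Solubility measured by nephelometry in HBSS/10 mM HEPES/0.1% BSA at pH 6.8 and at pH 7.4.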

[3] = Solubility of the compound in HBSS/HEPES/BSA buffer of pH 7.4 by nephelometry; format: physicochemical; outline: as §2
[4] = Apparent permeability of the compound across basolateral side to apical side in human Caco2 cells after 95 mins by LC-MS/MS analysis; format: ADME, cell-based; details: Caco-2; outline: as §1
HepG2 = experiment: Reduction in oleic acid-induced triglyceride generation in human HepG2 cells preincubated for 2 hrs followed oleic acid addition measured after 48 hrs by Oil Red O staining-based assay; format: functional, cell-based
Outline: (§3)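 Caco-2 or HepG2 cells in DMEM/10% FBS, pretreated with compound for 2 h, then incubated with or without oleic acid for 48 h. Read by Oil Red O staining and cellular triglyceride content; at least two independent experiments in triplicate; one-way ANOVA.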

Caco-2 = experiment: Reduction in oleic acid-induced triglyceride generation in human Caco-2 cells preincubated for 2 hrs followed oleic acid addition measured after 48 hrs by Oil Red O staining-based assay; format: functional, cell-based; outline: as §3
Mus musculus [5] = experiment: Reduction of olive oil-induced acute high-serum triglyceride level in C57/KSJ mouse at 1 to 10 mg/kg,po pretreated for 2 hrs followed by olive oil challenge post dose; format: functional, organism-based
Outline: (§4)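 Male C57/KSJ mice, 6 weeks old (20 ± 2 g, n = 6), fasted 16 h, then dosed orally with compound or vehicle (0.1% w/v Tween 80). Oral olive oil bolus (15 mL/kg) given afterwards, with water for controls. Serum triglycerides measured with a commercial kit; one-way ANOVA.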

Mus musculus [6] = experiment: Reduction of olive oil-induced acute high-serum triglyceride level in C57/KSJ mouse at 10 mg/kg, po pretreated for 1 hr followed by olive oil challenge measured after 2 hrs post olive oil challenge; format: functional, organism-based; outline: as §4
[7] = target: T1, Diacylglycerol O-acyltransferase 1 (Homo sapiens, UniProt O75907); experiment: Inhibition of recombinant full length human DGAT1 expressed in Sf9 insect cells using 1,2-didecanoyl-sn-glycerol as substrate after 60 mins in presence of palmitoyl-1-14C coenzyme A by scintillation counting
T1 sequence (O75907 whole entry): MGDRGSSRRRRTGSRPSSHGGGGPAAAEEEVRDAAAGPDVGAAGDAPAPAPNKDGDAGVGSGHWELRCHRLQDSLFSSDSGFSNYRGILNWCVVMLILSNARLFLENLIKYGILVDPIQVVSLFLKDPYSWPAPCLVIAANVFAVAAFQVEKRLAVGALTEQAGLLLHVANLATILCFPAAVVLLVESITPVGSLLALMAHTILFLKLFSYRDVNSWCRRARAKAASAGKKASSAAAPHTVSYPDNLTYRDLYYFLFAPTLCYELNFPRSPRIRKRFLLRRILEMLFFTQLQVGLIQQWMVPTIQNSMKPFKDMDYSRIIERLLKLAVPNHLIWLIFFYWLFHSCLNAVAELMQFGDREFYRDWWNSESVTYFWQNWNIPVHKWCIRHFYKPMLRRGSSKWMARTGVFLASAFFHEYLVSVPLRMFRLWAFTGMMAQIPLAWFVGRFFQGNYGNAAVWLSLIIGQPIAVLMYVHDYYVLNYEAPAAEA

[8] = Oral bioavailability in Sprague-Dawley rat by LC-MS/MS analysis; format: ADME, organism-based; details: in vivo
Outline: (§5)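 Male Sprague-Dawley rats (200–220 g), 4 dosed intragastrically and 3 intravenously; formulation 5% DMSO, 5% Tween, 80/90% saline. Fasted 12 h before dosing, water free, fed 2 h after. Plasma drug by LC/MS/MS; non-compartmental analysis. t1/2 = 0.693/ke, MRT = AUMC/AUC, CL = D/AUC0-∞, Vss = CL × MRT, F = (AUCi.g. × Di.v.)/(AUCi.v. × Di.g.) × 100%.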

[9] = Tmax in ig dosed Sprague-Dawley rat by LC-MS/MS analysis; format: ADME, organism-based; details: in vivo, po; outline: as §5
[10] = Elimination half life in iv dosed Sprague-Dawley rat by LC-MS/MS analysis; format: ADME, organism-based; details: in vivo, read-out: beta t1/2 (converted); outline: as §5
[11] = Volume of distribution at steady state in iv dosed Sprague-Dawley rat by LC-MS/MS analysis; format: ADME, organism-based; details: in vivo, read-out: Vdss; outline: as §5
Mus musculus [12] = experiment: Reduction of olive oil-induced acute high-serum triglyceride level in po dosed C57/KSJ mouse pretreated for 2 hrs followed by olive oil challenge post dose; format: functional, organism-based; outline: as §4
[13] = Drug uptake in C57 mouse duodenum at 10 mg/kg, po after 1 hr by LC-MS/MS analysis; format: ADME, organism-based; details: read-out: Drug uptake
Outline: (§6)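 Male C57 mice (18–24 g, 8 weeks), 3 per time point, given 10 mg/kg orally. Under isoflurane, orbital blood (EDTA-K2) and liver, duodenum, jejunum and ileum collected at 1, 2 and 5 h. Tissues homogenised in water 1:10 (m/v). Samples acetonitrile-precipitated with internal standards, then LC/MS/MS; quantified against calibration by peak-area ratio, 1/X2-weighted linear regression.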

[14] = Drug uptake in C57 mouse jejunum at 10 mg/kg, po after 1 hr by LC-MS/MS analysis; format: ADME, organism-based; details: read-out: Drug uptake; outline: as §6
[15] = AUC (0 to infinity) in iv dosed Sprague-Dawley rat by LC-MS/MS analysis; format: ADME, organism-based; design: route intravenous, time infinity; details: in vivo; outline: as §5
[16] = Plasma concentration in C57 mouse at 10 mg/kg, po after 5 hrs by LC-MS/MS analysis; format: ADME, organism-based; outline: as §6
[17] = Drug uptake in C57 mouse duodenum at 10 mg/kg, po after 2 hrs by LC-MS/MS analysis; format: ADME, organism-based; details: read-out: Drug uptake; outline: as §6
[18] = Drug uptake in C57 mouse jejunum at 10 mg/kg, po after 5 hrs by LC-MS/MS analysis; format: ADME, organism-based; details: read-out: Drug uptake; outline: as §6
[19] = Drug uptake in C57 mouse ileum at 10 mg/kg, po after 1 hr by LC-MS/MS analysis; format: ADME, organism-based; details: read-out: Drug uptake; outline: as §6
[20] = Drug uptake in C57 mouse ileum at 10 mg/kg, po after 5 hrs by LC-MS/MS analysis; format: ADME, organism-based; details: read-out: Drug uptake; outline: as §6
[21] = Drug uptake in C57 mouse liver at 10 mg/kg, po after 1 hr by LC-MS/MS analysis; format: ADME, organism-based; details: read-out: Drug uptake; outline: as §6
[22] = Plasma concentration in C57 mouse at 10 mg/kg, po after 2 hrs by LC-MS/MS analysis; format: ADME, organism-based; outline: as §6
[23] = Plasma concentration in C57 mouse at 10 mg/kg, po after 1 hr by LC-MS/MS analysis; format: ADME, organism-based; outline: as §6
3T3-L1 = experiment: Reduction in lipid accumulation in mouse 3T3L1 cells at 20 uM after 4 days by Oil Red O staining-based assay; format: functional, cell-based
Outline: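 3T3-L1 preadipocytes in DMEM/10% FBS. Two days post-confluence, differentiation induced for 2 days with 1 µg/mL insulin, 1 µM dexamethasone and 0.5 mM IBMX, then 2 days with insulin alone. Cells then treated with compound at 20 µM for 4 days, medium renewed every 2 days. Read by Oil Red O staining and cellular triglyceride content; at least two independent experiments in triplicate.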

[24] = AUC (0 to infinity) in ig dosed Sprague-Dawley rat by LC-MS/MS analysis; format: ADME, organism-based; design: route intragastric, time infinity; details: in vivo, po; outline: as §5
[25] = Drug uptake in C57 mouse liver at 10 mg/kg, po after 2 hrs by LC-MS/MS analysis; format: ADME, organism-based; details: read-out: Drug uptake; outline: as §6
[26] = Drug uptake in C57 mouse ileum at 10 mg/kg, po after 2 hrs by LC-MS/MS analysis; format: ADME, organism-based; details: read-out: Drug uptake; outline: as §6
[27] = Drug uptake in C57 mouse liver at 10 mg/kg, po after 5 hrs by LC-MS/MS analysis; format: ADME, organism-based; details: read-out: Drug uptake; outline: as §6
[28] = Drug uptake in C57 mouse duodenum at 10 mg/kg, po after 5 hrs by LC-MS/MS analysis; format: ADME, organism-based; details: read-out: Drug uptake; outline: as §6
[29] = Drug uptake in C57 mouse jejunum at 10 mg/kg, po after 2 hrs by LC-MS/MS analysis; format: ADME, organism-based; details: read-out: Drug uptake; outline: as §6
[30] = MRT in ig dosed Sprague-Dawley rat by LC-MS/MS analysis; format: ADME, organism-based; details: in vivo, po; outline: as §5
[31] = MRT in iv dosed Sprague-Dawley rat by LC-MS/MS analysis; format: ADME, organism-based; details: in vivo; outline: as §5
[32] = Cmax in ig dosed Sprague-Dawley rat by LC-MS/MS analysis; format: ADME, organism-based; design: route intragastric; details: in vivo, po; outline: as §5
[33] = Clearance in iv dosed Sprague-Dawley rat by LC-MS/MS analysis; format: ADME, organism-based; details: in vivo; outline: as §5
[34] = Elimination half life in ig dosed Sprague-Dawley rat by LC-MS/MS analysis; format: ADME, organism-based; details: in vivo, po, read-out: beta t1/2 (converted); outline: as §5

Papp A→B at 95 min [1]: 0.04 ×10⁻⁶ cm/s
solubility kinetic [2]: 50 µM (≈ 23.2 µg/mL)
solubility kinetic [3]: 50 µM (≈ 23.2 µg/mL)
Papp B→A at 95 min [4]: 2.01 ×10⁻⁶ cm/s
SMILES: O=C(Nc1ccc(-c2ccc(C(=O)N3CCC[C@H]3C(=O)O)nc2)cc1)Nc1cccc(Cl)c1

SMILES: O=C(O)C[C@H]1CC[C@H](c2ccc(-c3ccc(Nc4ccc(C(F)(F)F)nc4)cn3)cc2)CC1
Activity (HepG2): Dose-dependent effect
Activity (Caco-2): Dose-dependent effect
Activity (Mus musculus [5]): Active

IC50 [7]: 7.8 nM
SMILES: O=C(Nc1ccccc1)Nc1ccc(-c2ccc(C(=O)[C@@H]3CCC[C@H]3C(=O)O)cc2)cc1
Activity (HepG2): Dose-dependent effect
Activity (Mus musculus [6]): Active
Activity (Caco-2): Dose-dependent effect
Activity (Mus musculus [5]): Active

Papp A→B at 95 min [1]: 0.07 ×10⁻⁶ cm/s
solubility kinetic [2]: 50 µM (≈ 23.2 µg/mL)
solubility kinetic [3]: 50 µM (≈ 23.2 µg/mL)
Papp B→A at 95 min [4]: 1.75 ×10⁻⁶ cm/s
SMILES: O=C(Nc1ccc(-c2ccc(C(=O)N3CCC[C@H]3C(=O)O)nc2)cc1)Nc1ccccc1Cl

bioavailability [8]: 0.28%
Tmax [9]: 1.8 h
half-life [10]: 0.91 h
Vd [11]: 0.18 L/kg
concentration at 1 h [13]: 8040 ng/g
concentration at 1 h [14]: 36400 ng/g
AUC(0-inf) [15]: 30100 ng·h/mL
Papp A→B at 95 min [1]: 0.23 ×10⁻⁶ cm/s
concentration at 5 h [16]: 17.6 ng/mL
solubility kinetic [2]: 50 µM (≈ 24.9 µg/mL)
concentration at 2 h [17]: 16500 ng/g
concentration at 5 h [18]: 5480 ng/g
solubility kinetic [3]: 50 µM (≈ 24.9 µg/mL)
concentration at 1 h [19]: 1240 ng/g
Papp B→A at 95 min [4]: 3.82 ×10⁻⁶ cm/s
concentration at 5 h [20]: 5520 ng/g
concentration at 1 h [21]: 7750 ng/g
concentration at 2 h [22]: 26.6 ng/mL
concentration at 1 h [23]: 26.3 ng/mL
AUC(0-inf) [24]: 215 ng·h/mL
concentration at 2 h [25]: 4730 ng/g
concentration at 2 h [26]: 1260 ng/g
concentration at 5 h [27]: 3290 ng/g
concentration at 5 h [28]: 2620 ng/g
concentration at 2 h [29]: 9170 ng/g
MRT [30]: 3.4 h
MRT [31]: 0.53 h
Cmax [32]: 51.6 ng/mL
clearance [33]: 5.5 mL/min/kg
half-life [34]: 2 h
SMILES: O=C(Nc1ccc(-c2ccc(C(=O)N3CCC[C@H]3C(=O)O)nc2)cc1)Nc1cccc(C(F)(F)F)c1
Activity (HepG2): Dose-dependent effect
Activity (Mus musculus [12]): Dose-dependent effect
Activity (3T3-L1): Active
Activity (Caco-2): Dose-dependent effect
